# This is a sample that favours compounds with a hit; in the whole collection about 5.5% have one here.
# tolC growth inh – growth inhibitors of E. coli BW25113 tolC mutant | growth inhibition, % at 10 µM (by protocol) | OD615 | hit rate 2.2% among 65,000;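 active means growth inhibition at or above a cutoff equal to the mean over every tested compound plus 3 SD, cut at about 60% in these data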;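 further: growth measured after 20 h incubation at 37 °C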
#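 Material: E. coli BW25113 ΔtolC::kan, tolC deletion mutant strain. Measure: percent growth inhibition. Schedule: 37 °C, 20 h exposure. Doses: single-point testing at 10 µM. Signal: A615 absorbance measurement. Buffer or medium: kanamycin-containing LB broth (50 µg/mL).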
# PLAP act – activates human placental alkaline phosphatase | P05187 | purified PLAP enzyme, luminescent substrate read-out; active compounds read high | activation fold at 20 µM | hit rate 1.2% among 96,000 | AID 696; in the data active means activation fold above about 2
# Target sequence (P05187 whole entry, looked up): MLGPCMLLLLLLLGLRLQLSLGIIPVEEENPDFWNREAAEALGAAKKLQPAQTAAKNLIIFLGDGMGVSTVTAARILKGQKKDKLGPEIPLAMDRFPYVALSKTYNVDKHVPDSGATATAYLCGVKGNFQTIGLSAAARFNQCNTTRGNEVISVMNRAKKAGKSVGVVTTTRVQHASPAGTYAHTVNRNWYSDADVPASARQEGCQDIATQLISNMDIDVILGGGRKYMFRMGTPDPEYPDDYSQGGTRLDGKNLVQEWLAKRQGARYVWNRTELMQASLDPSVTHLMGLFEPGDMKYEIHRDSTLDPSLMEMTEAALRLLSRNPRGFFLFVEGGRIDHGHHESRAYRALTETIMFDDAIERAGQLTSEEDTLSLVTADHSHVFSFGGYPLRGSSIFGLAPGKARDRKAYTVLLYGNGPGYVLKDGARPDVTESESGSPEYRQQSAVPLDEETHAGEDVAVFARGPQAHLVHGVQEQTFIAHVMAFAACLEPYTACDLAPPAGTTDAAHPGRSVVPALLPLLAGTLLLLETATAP
# Ecoli WT expand – growth inhibitors of E. coli BW25113 wild type; OD600 absorbance; AID 710; hit rate 0.15% among 98,000; growth inhibition, % at 100 µM;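 active means growth inhibition above about 50% at one test dose, limit read from the data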;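 further: growth measured after 20 h incubation at 37 °C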
# PostGolgi ctrl – inhibits growth of the yeast control strain; efflux-deficient yeast background strain, growth absorbance A615, 16 h; inhibition, % at 10 µM; hit rate 5% among 98,000
# HePTP inhibitor – inhibitors of human HePTP phosphatase. hit rate 0.64% among 110,000. P35236. AID 521. recombinant HePTP phosphatase activity, OD absorbance. inhibition, % at 20 µM; in the data active means inhibition above about 50%;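 further: plate controls were vehicle for no effect and reference inhibitor for full effect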
# PostGolgi yeast – growth inhibition of a yeast mutant, post-Golgi transport screen | hit rate 0.9% among 98,000 | inhibition, % at 10 µM | post-Golgi transport phenotypic cell assay;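 further: yeast cells grown in 1536-well plates; yeast grown about 18 h at 30C before absorbance read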
# The depositor's hits bear a star; · = no result shown. Unless noted, no stated cut-off is given here; in the data, active means inhibition above about 30%; inactive means the rest.
SMILES,tolC growth inh,PLAP act,Ecoli WT expand,PostGolgi ctrl,HePTP inhibitor,PostGolgi yeast
O=C(CCN1C(=O)c2ccncc2C1=O)Nc1ccc(F)cc1,·,0.7,6.0,0.3,·,-1.1
COc1ccc(C(=O)c2oc3ccccc3c2NC(C)=O)cc1,·,1.1,-6.0,-0.1,·,-5.7
Cc1ccc(N2C(=O)CN=C2Nc2nc(C)cc(C)n2)c(C)c1,·,·,·,·,1.2,·
COc1ccc(-c2cc(C(=O)N3CCN(C(c4ccccc4)c4ccccc4)CC3)no2)cc1OC,8.5,1.1,-10.0,1.8,11.8,10.5
O=C(c1ccc2c(=O)n(Cc3ccc4c(c3)OCO4)c(=S)[nH]c2c1)N1CCCCC1,-13.4,0.9,-5.0,3.9,8.6,-4.5
O=S(=O)(Nc1ccc(F)c(Cl)c1)c1ccccc1Cl,·,·,·,·,-1.8,·
Cc1ccc(/C=C2\C(=O)NC(=S)N(c3ccc(Br)cc3)C2=O)o1,·,·,·,·,33.4,·
CCOC(=O)c1c(COc2ccccc2)oc2ccc(O)cc12,2.6,1,-9.0,24.9,7.8,2.4
Cc1onc(-c2c(F)cccc2Cl)c1C(=O)Nc1nc2ccccc2[nH]1,·,2*,-2.0,10.3,·,1.0
N#Cc1c(N2CCN(C(=O)c3ccccc3)CC2)nc(-c2ccccc2)c2c1CCCC2,·,1.8,-18.0,28.5,·,57.0*
CCCn1nc([N+](=O)[O-])c(C(C#N)c2nc3ccccc3s2)c(Cl)c1=O (stereo unspecified),·,1.2,-4.0,55.4*,·,99.8*
N#C/C(=C\c1ccco1)c1nn(CCO)c(N)c1C#N,·,·,·,·,36.9,·
Cc1cc(S(=O)(=O)Nc2c(C(=O)O)[nH]c3ccccc23)ccc1F,-6.7,2*,-4.0,-3.3,1.0,2.2
CCC(C)(C)n1nnnc1C(c1cc2cc(C)cc(C)c2[nH]c1=O)N1CCN(Cc2ccc3c(c2)OCO3)CC1 (stereo unspecified),·,1.6,-7.0,37.0*,·,17.9
O=C(CN(C(=O)CCC(=O)Nc1nccs1)c1ccc(F)cc1)NCc1ccco1,-18.3,1.1,-2.0,31.5*,3.7,0.5
O=C(Nc1nccs1)c1cc(N2CCOCC2)nc2ccccc12,3.3,1.2,0.0,33.9*,2.1,-1.4
O=C(c1cccc(F)c1F)N1CCN(c2cc(N3CCOCC3)c(F)cc2[N+](=O)[O-])CC1,·,·,·,·,-13.4,·
COc1ccc(Cl)cc1NC(=O)c1cnc2sccn2c1=O,-9.9,0.9,-6.0,6.1,-9.1,-1.6
OCCn1c(-c2ccc3c(c2)OCO3)csc1=Nc1ccccc1,75.7*,1.5,9.0,24.3,12.1,5.3
O=C(NCc1cccc(C(F)(F)F)c1)C1CC(c2c(Cl)cccc2Cl)=NO1 (stereo unspecified),·,0.9,2.0,34.0*,·,-7.5
FC(F)(F)c1ccccc1CN1CCN(Cc2ccccc2Cl)CC1,·,·,·,·,13.4,·
Cc1cc(C)nc(NC(=O)CSc2nn(C)c(=S)s2)n1,8.8,1.1,9.0,-5.5,-5.8,39.8*
COc1ccc(-n2c(O)cnc2Nc2nc(C)cc(C)n2)cc1OC,·,2.7*,1.0,31.8*,-5.9,-11.6
Cc1ccc(N2CC(C(=O)Nc3ccc(Cl)cc3)CC2=O)cc1 (stereo unspecified),·,·,·,·,4.7,·
O=C(/C=C/c1cc(Br)cs1)Nc1cccc2ncccc12,·,·,·,·,-7.9,·
SMILES,tolC growth inh,PLAP act,Ecoli WT expand,PostGolgi ctrl,HePTP inhibitor,PostGolgi yeast
Cc1ccc(-c2cc3nc(C)c(Cl)c(=O)n3[nH]2)cc1,·,·,·,·,4.8,·
Cc1cccc(N2CCN(C(=O)c3cc4c(=O)n(C)c5ccccc5c4n3C)CC2C)c1 (stereo unspecified),52.9,1.5,-6.0,36.5*,9.3,-1.6
COCCCn1c2nc3ccccc3nc2c2c(=O)n(-c3ccccc3OC)cnc21,16.5,1.1,-5.0,3.6,5.1,34.5*
Cc1ccc(CNc2ccc3c(c2)OCO3)c(C)c1,22.1,0.9,0.0,38.8*,-12.8,-2.1
CCOC(=O)c1c(NC(=O)c2cnccn2)sc2c1CCCC2,·,·,·,·,4.4,·
O=C(Nc1cnn(Cc2ccc(Cl)cc2Cl)c1)c1noc2c1CCCC2,71.2*,·,-6.0,33.2*,6.6,-5.1
O=C(CSc1n[nH]c(-c2ccco2)n1)N1c2ccccc2Sc2ccccc21,73.2*,1.9,0.0,15.1,-6.7,2.2
O=C(CN1C(=O)C2C3C=CC(C3)C2C1=O)NCc1ccccc1 (stereo unspecified),·,0.9,4.0,5.9,·,13.1
CCOC(=O)C1=C(C)N=c2s/c(=C\c3ccc(C(C)=O)c(OC)c3)c(=O)n2C1c1ccccc1 (stereo unspecified),·,·,·,·,-6.4,·
CC(C)Cn1c(=O)c2ccccc2c2ccccc2c1=O,44.6,1.1,-1.0,33.5*,5.8,2.6
COc1ccccc1C(=O)Nc1nc(-c2ccc(Br)cc2)cs1,·,·,·,·,-4.6,·
OCCNCCCOc1ccc(F)cc1,·,·,·,·,4.0,·
COc1ccc(CCNc2oc(COc3ccc(F)cc3)nc2C#N)cc1,95.9*,0.8,1.0,8.1,0.5,-2.7
O=C1C=C(NCc2ccco2)CC(c2ccc(Cl)cc2)C1 (stereo unspecified),14.2,0.7,-2.0,40.7*,0.9,·
CCOC(=O)c1c(NC(=O)c2c(Br)cnn2C)c(C#N)nn1-c1ccccc1,·,1,4.0,41.1*,·,-4.5
FC(F)(F)c1nc(N2CCCC2)ncc1-c1nnnn1-c1ccc(Cl)cc1,·,1.4,5.0,57.5*,·,21.6
O=C1NC(=S)N/C1=C/c1cccc(OCc2ccccc2)c1,·,·,·,·,-1.8,·
CCCc1ccc(OCC(O)CN2CCN(c3ccccc3)CC2)cc1 (stereo unspecified),25.4,1.6,-2.0,85.4*,4.4,72.5*
CC(C)c1nnc(NC(=O)c2c(O)c3cccc4c3n(c2=O)CCC4)s1,100.0*,1.3,-2.0,59.1*,7.7,80.4*
CCC/C(O)=C1/C(=O)CC(C)(C)CC1=NCCCCCCN=C1CC(C)(C)CC(=O)/C1=C(/O)CCC,·,·,·,·,-4.5,·
COC(=O)c1ccc(C(=O)OC)c(NC(=O)c2cc(Cl)ccc2Cl)c1,·,·,·,·,102.1*,·
CCOc1ccc(NC(=O)c2ccc(S(=O)(=O)N(C)C)cc2)c([N+](=O)[O-])c1,·,·,·,·,-8.9,·
c1ccc2c(c1)oc1c(Nc3ccc(CN4CCOCC4)cc3)ncnc12,20.3,1.4,5.0,20.2,6.8,55.7*
CCOC(=O)c1c(-c2ccc(F)cc2)csc1NC(=O)C1CC=CCC1C(=O)O (stereo unspecified),·,·,·,·,-14.3,·
CC(C)Cc1nc(N2CCOCC2)c(C#N)c2c1COC(C)(C)C2,15.6,1.2,2.0,19.0,2.9,-0.9
CC(C)c1nc(NCCN2CCOCC2)c(C#N)c2c1COC(C)(C)C2,3.8,1.5,7.0,60.0*,0.7,13.2
COc1ccc(/C=C/C(=O)c2ccc(NC(=O)c3cccs3)cc2)cc1OC,·,1.4,-25.0,54.1*,·,-8.5
O=C1C2C3C=CC(C3)C2C(=O)N1c1ccncc1 (stereo unspecified),-36.1,1.1,1.0,1.1,4.6,0.3
CCn1cc(C(=O)OCC(=O)Nc2c(C)n(C)n(-c3ccccc3)c2=O)c(=O)c2ccc(C)nc21,-0.3,1.1,6.0,0.3,-1.4,1.4

# High-throughput results: PubChem BioAssay, several laboratories
